ChEMBL document CHEMBL1123779, “Modifications of primaquine as antimalarials. 4. 5-Alkoxy derivatives of primaquine” (J Med Chem, 1987)

Assays:
Mus musculus [1] = assay: Suppressive blood schizonticidal antimalarial activity evaluated in the trophozoite-induced Plasmodium berghei infection in mice (Mus musculus) at a dose 160 mg/kg given as no. of toxic deaths; type: functional
How it was run: (§1)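 Rane Laboratory mouse test with blood-induced P. berghei infection, five mice per group. Toxic deaths are deaths occurring before the 6th day postinfection.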

Plasmodium cynomolgi [2] = assay: Cures in Plasmodium cynomolgi infected Rhesus monkeys (Macaca mulatta) on 1 mg/kg/day after 7 days; cured 2 of 2; type: functional
Mus musculus [3] = assay: Suppressive blood schizonticidal antimalarial activity evaluated in the trophozoite-induced Plasmodium berghei infection in mice (Mus musculus) at a dose 40 mg/kg; type: functional; set-up: unit not given beside the values
How it was run: (§2)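 Run at the Rane Laboratory in mice infected with blood-induced P. berghei, five animals per group. Activity is the increase in mean survival time over untreated infected controls. A compound counts as active when treated-group MST is more than twice the control MST. Cures are mice surviving at 60 days postinfection.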

Plasmodium berghei [4] = assay: Suppressive blood schizonticidal antimalarial activity evaluated in the trophozoite-induced Plasmodium berghei infection in mice (Mus musculus) at a dose 640 mg/kg given as number of toxic deaths; type: toxicity, organism-based; set-up: dose 640 mg/kg; conditions: in vivo; how it was run: as §1
Mus musculus [5] = assay: Suppressive blood schizonticidal antimalarial activity evaluated in the trophozoite-induced Plasmodium berghei infection in mice (Mus musculus) at a dose 10 mg/kg; type: functional; how it was run: as §2
Plasmodium berghei [6] = assay: Blood schizonticidal antimalarial activity in the trophozoite-induced Plasmodium berghei infection in mice (Mus musculus) at 20 mg/kg; type: functional; set-up: unit not given beside the values; how it was run: as §2
Plasmodium cynomolgi [7] = assay: Cures in Plasmodium cynomolgi infected Rhesus monkeys (Macaca mulatta) on 10.0 mg/kg/day after 7 days; type: functional, organism-based
Mus musculus [8] = assay: Suppressive blood schizonticidal antimalarial activity evaluated in the trophozoite-induced Plasmodium berghei infection in mice (Mus musculus) at a dose 80 mg/kg given as no. of toxic deaths; type: functional; how it was run: as §1
Plasmodium cynomolgi [9] = assay: Cures in Plasmodium cynomolgi infected Rhesus monkeys (Macaca mulatta) on 0.316 mg/kg/day after 7 days; cured 2 of 4; type: functional
Plasmodium cynomolgi [10] = assay: Radical curative antimalarial activity against Plasmodium cynomolgi infected Rhesus monkeys (Macaca mulatta) after 7 days at 0.1 mg/kg/day dose; cured 2 of 4; type: functional
Plasmodium cynomolgi [11] = assay: Cures in Plasmodium cynomolgi infected Rhesus monkeys (Macaca mulatta) on 0.316 mg/kg/day after 7 days; cured 2 of 3; type: functional
Plasmodium cynomolgi [12] = assay: Cures in Plasmodium cynomolgi infected Rhesus monkeys (Macaca mulatta) on 1 mg/kg/day after 7 days; cured 1 of 1; type: functional
Plasmodium berghei [13] = assay: Blood schizonticidal activity in trophozoite-induced Plasmodium berghei infected mice (Mus musculus) at 40 mg/kg; numbers cured; type: functional
How it was run: (§3)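 Run at the Rane Laboratory with blood-induced P. berghei infections in mice, five animals per group. A cure is a mouse surviving to 60 days postinfection. Deaths before day 6 are recorded separately as toxic deaths. Activity is scored from the increase in mean survival time over untreated controls, and counts as active when treated MST is more than twice control MST.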

Mus musculus [14] = assay: Suppressive blood schizonticidal antimalarial activity evaluated in the trophozoite-induced Plasmodium berghei infection in mice (Mus musculus) at a dose 5 mg/kg; type: functional; set-up: unit not given beside the values; how it was run: as §2
Mus musculus [15] = assay: Suppressive blood schizonticidal antimalarial activity evaluated in the trophozoite-induced Plasmodium berghei infection in mice (Mus musculus) at a dose 20 mg/kg given as no. of cures; type: functional; how it was run: as §3
Mus musculus [16] = assay: Suppressive blood schizonticidal antimalarial activity evaluated in the trophozoite-induced Plasmodium berghei infection in mice (Mus musculus) at a dose 320 mg/kg given as no. of toxic deaths; type: functional; how it was run: as §1
Mus musculus [17] = assay: Suppressive blood schizonticidal antimalarial activity evaluated in the trophozoite-induced Plasmodium berghei infection in mice (Mus musculus) at a dose 10 mg/kg given as no. of cures; type: functional; how it was run: as §3
Mus musculus [18] = assay: Suppressive blood schizonticidal antimalarial activity evaluated in the trophozoite-induced Plasmodium berghei infection in mice (Mus musculus) at a dose 80 mg/kg given as no. of cures; type: functional; how it was run: as §3
Mus musculus [19] = assay: Suppressive blood schizonticidal antimalarial activity evaluated in the trophozoite-induced Plasmodium berghei infection in mice (Mus musculus) at a dose 640 mg/kg given as no. of cures; type: functional; how it was run: as §3
Mus musculus [20] = assay: Suppressive blood schizonticidal antimalarial activity evaluated in the trophozoite-induced Plasmodium berghei infection in mice (Mus musculus) at a dose 320 mg/kg given as number of cures; type: functional; how it was run: as §3
Plasmodium cynomolgi [21] = assay: Cures in Plasmodium cynomolgi infected Rhesus monkeys (Macaca mulatta) on 3.16 mg/kg/day after 7 days; cured 2 of 2; type: functional
Plasmodium cynomolgi [22] = assay: Cures in Plasmodium cynomolgi infected Rhesus monkeys (Macaca mulatta) on 1 mg/kg/day after 7 days; cured 0 of 1; type: functional
Plasmodium cynomolgi [23] = assay: Cures in Plasmodium cynomolgi infected Rhesus monkeys (Macaca mulatta) on 10.0 mg/kg/day after 7 days; cured 1 of 1; type: functional
Mus musculus [24] = assay: Suppressive blood schizonticidal antimalarial activity evaluated in the trophozoite-induced Plasmodium berghei infection in mice (Mus musculus) at a dose 160 mg/kg given as no. of cures; type: functional; how it was run: as §3
Plasmodium cynomolgi [25] = assay: Cures in Plasmodium cynomolgi infected Rhesus monkeys (Macaca mulatta) on 0.316 mg/kg/day after 7 days; cured 3 of 3; type: functional
Mus musculus [26] = assay: Suppressive blood schizonticidal antimalarial activity evaluated in the trophozoite-induced Plasmodium berghei infection in mice (Mus musculus) at a dose 2.5 mg/kg given as number of cures; type: functional; how it was run: as §3
Mus musculus [27] = assay: Suppressive blood schizonticidal antimalarial activity evaluated in the trophozoite-induced Plasmodium berghei infection in mice (Mus musculus) at a dose 5 mg/kg given as no. of cures; type: functional; how it was run: as §3
Plasmodium cynomolgi [28] = assay: Radical curative antimalarial activity against Plasmodium cynomolgi in Rhesus monkeys (Macaca mulatta) at 0.1 mg/kg/day over 7 days; cured 5 of 5; type: functional
Plasmodium cynomolgi [29] = assay: Cures in Plasmodium cynomolgi infected Rhesus monkeys (Macaca mulatta) on 3.16 mg/kg/day after 7 days; cured 0 of 1; type: functional
Plasmodium cynomolgi [30] = assay: Cures in Plasmodium cynomolgi infected Rhesus monkeys (Macaca mulatta) on 0.1 mg/kg/day after 7 days (x7); cured 0 of 2; type: functional
Plasmodium cynomolgi [31] = assay: Cures in Plasmodium cynomolgi infected Rhesus monkeys (Macaca mulatta) on 0.316 mg/kg/day after 7 days; cured 1 of 1; type: functional
Mus musculus [32] = assay: Suppressive blood schizonticidal antimalarial activity evaluated in the trophozoite-induced Plasmodium berghei infection in mice (Mus musculus) at a dose 80 mg/kg; type: functional; set-up: unit not given beside the values; how it was run: as §2
Plasmodium cynomolgi [33] = assay: Cures in Plasmodium cynomolgi infected Rhesus monkeys (Macaca mulatta) on 0.1 mg/kg/day after 7 days; cured 1 of 2; type: functional
Plasmodium cynomolgi [34] = assay: Cures in Plasmodium cynomolgi infected Rhesus monkeys (Macaca mulatta) on 0.316 mg/kg/day after 7 days; cured 0 of 3; type: functional
Plasmodium cynomolgi [35] = assay: Cures in Plasmodium cynomolgi infected Rhesus monkeys (Macaca mulatta) on 0.316 mg/kg/day after 7 days; cured 0 of 2; type: functional
Plasmodium cynomolgi [36] = assay: Radical curative antimalarial activity against Plasmodium cynomolgi in Rhesus monkeys (Macaca mulatta) at 1 mg/kg/day over 7 days; cured 1 of 2; type: functional

Structure (SMILES): CCCCOc1c(OC)cc(NC(C)CCCN)c2ncccc12 (configuration not stated)
- Toxic deaths (Mus musculus [1]): 3
- Cures/no. of animals (Plasmodium cynomolgi [2]): 2
- Delta MST (Mus musculus [3]): 6.7
- Toxic deaths (Plasmodium berghei [4]): 5
- Delta MST (Mus musculus [5]): 4.1
- Delta MST (Plasmodium berghei [6]): 6.5
- Cures/no. of animals (Plasmodium cynomolgi [7]): Toxic
- Toxic deaths (Mus musculus [8]): 2
- Cures/no. of animals (Plasmodium cynomolgi [9]): 2

Structure (SMILES): CCCCCCOc1c(OC)cc(NC(C)CCCN)c2nc(C)cc(C)c12 (configuration not stated)
- Toxic deaths (Mus musculus [1]): 5
- Cures/no. of animals (Plasmodium cynomolgi [10]): 2
- Cures/no. of animals (Plasmodium cynomolgi [11]): 2
- Cures/no. of animals (Plasmodium cynomolgi [12]): 1
- Cures (Plasmodium berghei [13]): 5
- Delta MST (Mus musculus [14]): 7.3
- Cures (Mus musculus [15]): 2
- Toxic deaths (Plasmodium berghei [4]): 5
- Toxic deaths (Mus musculus [16]): 5
- Toxic deaths (Mus musculus [8]): 5
- Cures (Mus musculus [17]): 1

Structure (SMILES): CCCCCCCCCCCOc1c(OC)cc(NC(C)CCCN)c2nccc(C)c12 (configuration not stated)
- Cures (Plasmodium berghei [13]): 1
- Cures (Mus musculus [18]): 2
- Cures (Mus musculus [19]): 5
- Cures (Mus musculus [20]): 5
- Delta MST (Mus musculus [5]): 3.7
- Delta MST (Plasmodium berghei [6]): 1
- Cures/no. of animals (Plasmodium cynomolgi [21]): 2
- Cures/no. of animals (Plasmodium cynomolgi [22]): 0
- Cures/no. of animals (Plasmodium cynomolgi [23]): 1
- Cures (Mus musculus [24]): 5

Structure (SMILES): CCCCCCOc1c(OC)cc(NC(C)CCCN)c2nccc(C)c12 (configuration not stated) [WR-242511]
- Toxic deaths (Mus musculus [1]): 3
- Cures/no. of animals (Plasmodium cynomolgi [12]): 1
- Cures (Plasmodium berghei [13]): 5
- Cures (Mus musculus [18]): 4
- Cures/no. of animals (Plasmodium cynomolgi [25]): 3
- Cures (Mus musculus [15]): 5
- Cures (Mus musculus [26]): 1
- Toxic deaths (Plasmodium berghei [4]): 5
- Cures (Mus musculus [27]): 1
- Toxic deaths (Mus musculus [16]): 5
- Cures/no. of animals (Plasmodium cynomolgi [28]): 5
- Cures (Mus musculus [17]): 1
- Cures/no. of animals (Plasmodium cynomolgi [29]): 0

Structure (SMILES): CCCCCCOc1c(OC)cc(NC(C)CCCN)c2nc(C)ccc12 (configuration not stated)
- Cures (Plasmodium berghei [13]): 1
- Toxic deaths (Plasmodium berghei [4]): 3
- Delta MST (Mus musculus [5]): 2.7
- Toxic deaths (Mus musculus [16]): 3
- Delta MST (Plasmodium berghei [6]): 6
- Cures/no. of animals (Plasmodium cynomolgi [22]): 0
- Cures/no. of animals (Plasmodium cynomolgi [30]): 0
- Cures/no. of animals (Plasmodium cynomolgi [31]): 1
- Delta MST (Mus musculus [32]): 11.4
- Cures (Mus musculus [24]): 3

Structure (SMILES): COc1cc(NC(C)CCCN)c2nccc(C)c2c1OCCCCCCCCOc1ccccc1 (configuration not stated)
- Cures/no. of animals (Plasmodium cynomolgi [2]): 2
- Delta MST (Mus musculus [3]): 9.4
- Cures/no. of animals (Plasmodium cynomolgi [33]): 1
- Toxic deaths (Plasmodium berghei [4]): 1
- Delta MST (Mus musculus [5]): 0.6
- Toxic deaths (Mus musculus [16]): 2
- Delta MST (Plasmodium berghei [6]): 3
- Cures/no. of animals (Plasmodium cynomolgi [34]): 0
- Delta MST (Mus musculus [32]): 4.4
- Cures (Mus musculus [24]): 3

Structure (SMILES): COc1cc(NC(C)CCCN)c2ncc(C)cc2c1 (configuration not stated)
- Toxic deaths (Mus musculus [1]): 2
- Delta MST (Mus musculus [3]): 7.5
- Toxic deaths (Plasmodium berghei [4]): 5
- Toxic deaths (Mus musculus [16]): 5
- Delta MST (Plasmodium berghei [6]): 5.7
- Cures/no. of animals (Plasmodium cynomolgi [35]): 0
- Toxic deaths (Mus musculus [8]): 1
- Cures/no. of animals (Plasmodium cynomolgi [30]): 0
- Cures/no. of animals (Plasmodium cynomolgi [36]): 2
